# Assay results published in BindingDB's records for doi:10.1016/j.bmc.2010.01.049 (Glaxosmithkline, 2010).
# Counter-ions that a name gives are not always drawn.
# Tests used:
# [1] = target: Melanocyte-stimulating hormone receptor (Homo sapiens, UniProt Q01726); experiment: Agonist activity at human MC1R expressed in CHO cells after 4 hrs by luciferase reporter gene assay
# Summary of the method: (§1)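 CHO-6xCRE-luc+ cells expressing the human receptor, plated at 4000 cells/well in DMEM/F12 with 10% FBS 48 h before assay. Switched to serum-free medium 16 h before compound addition, then incubated 4 h at 37 °C. Luciferase read after 10 min dark adaptation. Activity expressed as % of fold stimulation by 1 × 10^-7 M NDP-aMSH (duplicate control wells).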
# [2] = target: Melanocortin receptor 4 (Homo sapiens, UniProt P32245); experiment: Agonist activity at human MC4R expressed in CHO cells after 4 hrs by luciferase reporter gene assay; summary of the method: as §1
# Chain of Melanocortin receptor 4 (P32245 whole entry): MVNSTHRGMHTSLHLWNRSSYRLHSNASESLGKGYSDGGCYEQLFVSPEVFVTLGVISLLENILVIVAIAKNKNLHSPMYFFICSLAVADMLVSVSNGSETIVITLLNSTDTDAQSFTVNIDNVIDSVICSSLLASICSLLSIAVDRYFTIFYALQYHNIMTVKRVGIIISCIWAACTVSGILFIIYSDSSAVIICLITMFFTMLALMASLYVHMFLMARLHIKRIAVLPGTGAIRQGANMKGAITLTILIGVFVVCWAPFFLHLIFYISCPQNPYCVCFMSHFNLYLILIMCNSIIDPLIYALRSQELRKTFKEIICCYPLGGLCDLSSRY
# Chain of Melanocyte-stimulating hormone receptor (Q01726 whole entry): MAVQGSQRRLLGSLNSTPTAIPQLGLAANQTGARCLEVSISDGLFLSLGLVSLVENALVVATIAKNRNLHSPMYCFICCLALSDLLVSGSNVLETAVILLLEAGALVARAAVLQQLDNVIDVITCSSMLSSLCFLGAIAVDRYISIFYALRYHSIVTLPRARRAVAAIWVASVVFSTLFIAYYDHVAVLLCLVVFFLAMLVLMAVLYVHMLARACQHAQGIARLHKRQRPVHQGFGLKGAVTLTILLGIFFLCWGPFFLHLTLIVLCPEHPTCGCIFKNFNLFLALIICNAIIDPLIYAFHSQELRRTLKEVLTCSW
SMILES,EC50 [1] [µM],EC50 [2] [µM]
CC(C)N(C(=O)CN1C=CN(c2ccccc2)C(=O)[C@@H](Cc2n[nH]c3ccccc23)C1=O)c1ccccc1,> 31.6,–
CC(C)N(C(=O)CN1C=CN(c2ccccc2)C(=O)C(Cc2n[nH]c3ccccc23)C1=O)c1ccc(O)cc1 (stereo unspecified),–,> 31.6
"COc1ccc(N(C(=O)CN2C=CN(C3CCCCC3)C(=O)C(Cc3ccccc3)C2=O)C(C)C)cc1 (racemic) [(+/-)-2-[4-Cyclohexyl-5,7-dioxo-6-(phenylmethyl)-4,5,6,7-tetrahydro-1H-1,4-diazepin-1-yl]-N-(1-methylethyl)-N-[4-(methyloxy)phenyl]acetamide]",> 31.6,> 31.6
"COc1ccc(N(C(=O)CN2C=CN(C3CCCCC3)C(=O)C(Cc3n[nH]c4ccccc34)C2=O)C(C)C)cc1 (racemic) [(+/-)-2-[4-Cyclohexyl-6-(1H-indazol-3-ylmethyl)-5,7-dioxo-4,5,6,7-tetrahydro-1H-1,4-diazepin-1-yl]-N-(1-methylethyl)-N-[4-(methyloxy)phenyl]acetamide trifluoroacetate]",> 31.6,> 31.6
"COc1ccc(N(C(=O)CN2C=CN(Cc3ccccc3)C(=O)C(Cc3n[nH]c4ccccc34)C2=O)C(C)C)cc1 (racemic) [(+/-)-2-[6-(1H-Indazol-3-ylmethyl)-5,7-dioxo-4-(phenylmethyl)-4,5,6,7-tetrahydro-1H-1,4-diazepin-1-yl]-N-(1-methylethyl)-N-[4-(methyloxy)phenyl]acetamide]",–,> 31.6
"CC(C)N(C(=O)CN1C=CN(c2ccccc2)C(=O)C(Cc2n[nH]c3ccccc23)C1=O)c1ccc(N2CCOCC2)cc1 (racemic) [(+/-)-2-[6-(1H-Indazol-3-ylmethyl)-5,7-dioxo-4-phenyl-4,5,6,7-tetrahydro-1H-1,4-diazepin-1-yl]-N-(1-methylethyl)-N-[4-(4-morpholinyl)phenyl]acetamide]",–,> 31.6
"CC(C)N(C(=O)CN1C=CN(C)C(=O)C(Cc2n[nH]c3cc(F)ccc23)C1=O)c1ccc(F)cc1 (racemic) [(+/-)-2-{6-[(6-Fluoro-1H-indazol-3-yl)methyl]-4-methyl-5,7-dioxo-4,5,6,7-tetrahydro-1H-1,4-diazepin-1-yl}-N-(4-fluorophenyl)-N-(1-methylethyl)acetamide]",–,> 31.6
"COc1ccc(N(C(=O)CN2C=CN(c3ccccc3)C(=O)C(Cc3nn(C)c4ccccc34)C2=O)C(C)C)cc1 (racemic) [(+/-)-N-(1-methylethyl)-2-{6-[(1-methyl-1H-indazol-3-yl)methyl]-5,7-dioxo-4-phenyl-4,5,6,7-tetrahydro-1H-1,4-diazepin-1-yl}-N-[4-(methyloxy)phenyl]acetamide]",> 31.6,> 31.6
